Calls of active or inactive are those of the source. The calls are words filed in the database; no cut-off is given here.
Assays:
MDA-MB-436 [1] = assay: Effect on human MDA-MB-436 cells expressing shTET1 assessed as increase in p21 cascade by immunoblot analysis; type: functional, cell-based
MCF7 [2] = assay: Effect on human MCF7 cells assessed as increase in TET1 level at 2 uM in presence of adriamycin by immunoblot analysis; type: functional, cell-based
Method in brief: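 Immunoblot of MDA-MB-231 and MCF7 lysates after 0.005 µg/ml adriamycin with or without 2 µM GSK343, or DMSO. α-Tubulin and total H3 used as loading controls.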

MDA-MB-436 [3] = assay: Upregulation of TET1 in human MDA-MB-436 cells at 2 uM for 2 days by immunoblot analysis; type: functional, cell-based; settings: time 2.0 day
MCF7 [4] = assay: Effect on human MCF7 cells assessed as increase in global 5hmc level by dot analysis; type: functional, cell-based
Method in brief: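 Global 5hmC measured by dot blot on genomic DNA from cells given GSK343 or carrying EZH2 knock-down, with DMSO or scrambled shRNA as controls. DNA denatured in 0.1 M NaOH at 99 °C for 5 min, then neutralized with ammonium sulfate pH 7.0. 5 µg spotted, UV-crosslinked, probed with anti-5hmC for 1 h at room temperature, ECL detection, dot intensity quantified. Mean ± SD.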

MDA-MB-231 [5] = assay: Effect on human MDA-MB-231 cells expressing shTET1 assessed as increase in p21 cascade by immunoblot analysis; type: functional, cell-based
MDA-MB-436 [6] = assay: Cytotoxicity against human MDA-MB-436 cells assessed as killing of cells at 2 uM in presence of adriamycin; type: functional, cell-based
Method in brief: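 Viability after a range of adriamycin concentrations given alone or together with 2 µM GSK343, measured by Guava ViaCount; mean ± SD.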

MCF7 [7] = assay: Effect on human MCF7 cells assessed as increase in TET2 transcription by qRT-PCR analysis; type: functional, cell-based
Method in brief: (§1)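 qRT-PCR of TET1, TET2 and TET3 transcripts in breast cancer cells exposed to GSK343 (2 µM unless otherwise indicated), shown relative to DMSO-treated cells. Mean ± SD, triplicate unless stated.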

MDA-MB-231 [8] = assay: Effect on human MDA-MB-231 cells assessed as apoptotic phenotype by measuring increase in p53 expression level at 2 uM in presence of adriamycin by immunoblot analysis; type: functional, cell-based
Method in brief: (§2)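 Immunoblot of cell lysates after 0.05 µg/ml adriamycin alone, with 2 µM GSK343, or DMSO. α-Tubulin and total H3 used as loading controls.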

MDA-MB-231 [9] = assay: Induction of apoptosis in human MDA-MB-231 cells xenografted in Crl:NU-Foxn1-nu/nu mouse assessed as apoptotic cells in tumor administered at 5 mg/kg, ip in presence of adriamycin treated for 21 days by TUNEL staining analysis; type: functional, organism-based; settings: time 21.0 day
Method in brief: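 TUNEL staining of xenograft tumor sections. Dosing started when tumors reached about 50 mm3: twice-weekly intraperitoneal GSK343 5 mg/kg, adriamycin 1 mg/kg, the combination, or DMSO solvent control, for 21 days.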

MDA-MB-436 [10] = assay: Induction of apoptosis in human MDA-MB-436 cells assessed as increase in accumulation of cells at G1 phase in presence of adriamycin by BrdU/PI-based cell cycle analysis; type: functional
Method in brief: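 Cell cycle by BrdU/PI staining and flow cytometry, giving G1, S and G2 fractions. Cells received 0.005 µg/ml adriamycin with or without 2 µM GSK343, or DMSO. Mean ± SD.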

MDA-MB-436 [11] = assay: Upregulation of TP53 gene in human MDA-MB-436 cells at 2 uM by qRT-PCR analysis; type: functional, cell-based
Method in brief: (§3)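 Relative transcript levels measured by qRT-PCR in cells treated with 2 µM inhibitor, normalised to DMSO-treated control cells. Triplicate experiments unless stated otherwise; mean ± SD reported; unpaired two-tailed Student's t-test at p < 0.05.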

MDA-MB-231 [12] = assay: Downregulation of EZH2 transcription in human MDA-MB-231 cells at 2 uM for 2 days by immunoblot analysis; type: functional, cell-based; settings: time 2.0 day
MDA-MB-453 = assay: Antiproliferative activity against human MDA-MB-453 cells at 0.5 to 2 uM for 2 days by Guava viacount assay; type: functional, cell-based; settings: dose 0.5-2 µM, time 2.0 day
Method in brief: (§4)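 Cells plated at 2 × 10^4 (24-well) or 1 × 10^5 (12-well), exposed to a range of GSK343 concentrations for 2 days against DMSO solvent control; cell number and viability read by Guava ViaCount flow cytometry, relative to DMSO. Triplicate; mean ± SD.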

MDA-MB-231 [13] = assay: Antiproliferative activity against human MDA-MB-231 cells assessed as increase in global H3K9me3 expression level by immunoblot analysis; type: functional, cell-based
Method in brief: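 Cells exposed to GSK343 at 2 µM (standard level unless stated otherwise), lysed and immunoblotted; α-tubulin and total H3 as loading controls.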

MDA-MB-231 [14] = assay: Antitumor activity against human MDA-MB-231 cells xenografted in Crl:NU-Foxn1-nu/nu mouse assessed as reduction in tumor administered at 5 mg/kg, ip in presence of adriamycin treated for 21 days; type: functional, organism-based; settings: time 21.0 day
MDA-MB-436 [15] = assay: Effect on human MDA-MB-436 cells assessed as increase in TET1 protein level by qRT-PCR analysis
MCF7 [16] = assay: Upregulation of CDKN1A gene in human MCF7 cells at 2 uM by qRT-PCR analysis; type: functional, cell-based; method in brief: as §3
MDA-MB-231 [17] = assay: Antiproliferative activity in human MDA-MB-231 cells assessed as increase in C12FDG based fluorescent SA-beta-gal positive cells at 2 uM in presence of adriamycin by FACS analysis; type: functional, cell-based
Method in brief: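 Cells given 0.005 µg/ml adriamycin with or without 2 µM GSK343, or DMSO; SA-β-gal activity detected with C12FDG fluorescent substrate by flow cytometry, reported as percent positive cells. Mean ± SD.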

MDA-MB-436 [18] = assay: Effect on human MDA-MB-436 cells assessed as apoptotic phenotype by measuring increase in PUMA expression level at 2 uM in presence of adriamycin by immunoblot analysis; type: functional, cell-based; method in brief: as §2
MDA-MB-231 [19] = assay: Downregulation of EZH2 protein expression in human MDA-MB-231 cells at 2 uM for 2 days by immunoblot analysis; type: functional, cell-based; settings: time 2.0 day
MDA-MB-436 [20] = assay: Antiproliferative activity in human MDA-MB-436 cells expressing vector assessed as increase in SA-beta-gal positive cells by SA-beta-gal staining analysis (reference value: 10.3+/-3.7%); type: functional
MDA-MB-436 [21] = assay: Effect on […] in human MDA-MB-436 cells assessed as repression in TET1 promoter EZH2 by ChiP-qPCR analysis; type: functional, cell-based
Method in brief: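 Cells treated with GSK343 or DMSO; chromatin immunoprecipitated with anti-EZH2 or anti-H3K27me3 antibody and quantified by qPCR with primers for the TET1 promoter; input as internal control, IgG as negative control.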

BT-474 = assay: Effect on human BT-474 cells assessed as increase in TET1 transcription by qRT-PCR analysis; type: functional, cell-based; method in brief: as §1
MDA-MB-231 [22] = assay: Antiproliferative activity against human MDA-MB-231 cells assessed as increase in cell death at 10 uM for 2 days by Guava viacount assay; type: functional, cell-based; settings: time 2.0 day; method in brief: as §4
MCF7 [23] = assay: Induction of cell cycle arrest in human MCF7 cells assessed as accumulation of cells at G1 phase measured at 2 uM by BrdU/PI staining based flow cytometric analysis (reference value: 65.2%); type: functional
MDA-MB-436 [24] = assay: Effect on human MDA-MB-436 cells expressing shTET1 assessed as increase in H3K9me3 cascade by immunoblot analysis; type: functional, cell-based

Structure (SMILES): CCCc1cc(C)[nH]c(=O)c1CNC(=O)c1cc(-c2ccnc(N3CCN(C)CC3)c2)cc2c1cnn2C(C)C
- Activity (MDA-MB-436 [1]): inactive
- Activity (MCF7 [2]): inactive
- Activity (MDA-MB-436 [3]): Active
- Activity (MCF7 [4]): inactive
- Activity (MDA-MB-231 [5]): inactive
- Activity (MDA-MB-436 [6]): Active
- Activity (MCF7 [7]): inactive
- Activity (MDA-MB-231 [8]): Active
- Activity (MDA-MB-231 [9]): Active
- Activity (MDA-MB-436 [10]): Active
- Activity (MDA-MB-436 [11]): Active
- Activity (MDA-MB-231 [12]): Active
- Activity (MDA-MB-453): Active
- Activity (MDA-MB-231 [13]): Active
- Activity (MDA-MB-231 [14]): Active
- Activity (MDA-MB-436 [15]): Active
- Activity (MCF7 [16]): inactive
- Activity (MDA-MB-231 [17]): Active
- Activity (MDA-MB-436 [18]): Active
- Activity (MDA-MB-231 [19]): Active
- Activity (MDA-MB-436 [20]): 46.4%
- Activity (MDA-MB-436 [21]): Active
- Activity (BT-474): inactive
- Activity (MDA-MB-231 [22]): Active
- Activity (MCF7 [23]): 66.1%
- Activity (MDA-MB-436 [24]): inactive

From ChEMBL document CHEMBL5715960, “Epigenetic Co-Deregulation of EZH2/TET1 is a Senescence-Countering, Actionable Vulnerability in Triple-Negative Breast Cancer” (Theranostics, 2019)
